High-throughput results deposited in PubChem BioAssay by several laboratories.
core dimer inh: blocks dimerization of HCV core protein. actives 0.33% (n = 300,000). TR-FRET GST/Flag-core106 dimerization, 1536-well. AID 1899. inhibition, % at 5 µM;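 active means inhibition above the mean of all tested compounds plus 3 SD, set per screening campaign, cut at about 45% in these data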
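Assay system: GST-tagged and Flag-tagged HCV core protein residues 1-106 / Times: compound-protein-antibody incubation 4 h at 22.5 °C / Signal: time-resolved FRET, ex 340 nm, em 617 and 671 nm / Evaluation: % inhibition based on acceptor/donor emission ratio / Benchmarks: wells lacking GST-core106 and wells with excess unlabelled core106 / Repeats: singlicate, one well per compound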
DNA FID counter: counter-screen for HCV NS3 helicase inhibitors: DNA intercalator displacement. DNA fluorescent intercalator displacement, fluorescence. inhibition, % at 7.9 µM. actives 0.17% (n = 290,000). AID 1845; in the data active means inhibition above about 37%;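 further: higher means more ethidium bromide displaced from hairpin DNA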
HSP90 refold inh: blocks HSP90-mediated luciferase refolding in reticulocyte lysate; Rabbit reticulocyte lysate, luciferase refolding luminescence, 3 h; inhibition, % at 5.6 µM; actives 0.91% (n = 290,000); AID 1789;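 active means inhibition above the screen-wide mean plus 3 SD, computed separately per campaign, cut at about 16% in these data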;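 further: inhibitors lower the luminescence because luciferase stays unfolded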
HSF1 inhib: HSF1 inhibition | actives 0.77% (n = 300,000) | activity change, negative = inhibition, % at 7.5 µM (by protocol) | NIH3T3-HGL HSE-luciferase, MG132-induced, luminescence 8 h; active compounds read low | AID 2098;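 active means more than half of replicate wells show activity change below -50%, luminescence cut by over half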;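 further: luciferase reports HSF-1 transcriptional activity via heat shock element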
HSF1 activator: increases HSF-1 driven luciferase reporter signal; actives 1.7% (n = 300,000); NIH3T3-HGL HSF-1 luciferase reporter, MG132, 8 h; 100% = twice DMSO control signal; AID 504408; activation, % at 9 µM;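 active means mean replicate activation of at least 50% with a set share of replicates each reaching 50%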
HCV NS3 hel inh: inhibitors of Hepatitis C virus NS3 helicase. actives 0.56% (n = 290,000). NS3 helicase DNA unwinding, Cy5 molecular beacon fluorescence. inhibition, % at 10.9 µM;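 active means inhibition above the mean of all tested compounds plus 3 SD, set per campaign, cut at about 35% in these data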
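Measured by: Cy5 fluorescence, 0 and 60 min reads / Assay system: NS3 helicase fragment of HCV / Control set: low DMSO, high thioflavine S at 110 µM / Times: 1 h reaction at 25 °C, ATP-initiated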
Each line names hits and unclear results; the compound was inactive in the other large screens. Hits are enriched below; roughly 3.9% of the tested compounds scored in any of these assays.

C#CC[N+]1(CC#Cc2ccccc2)CCCCC1	HSF1 activator 82
COc1ccc(C)cc1Nc1cc(C)nc2nc(C)nn12	none
COc1cccc(N/C(SCc2cccc([N+](=O)[O-])c2)=C(/C#N)C(=O)NCc2cccs2)c1	HSF1 activator 75.4
N#C/C(=C/c1ccc(Br)o1)C(N)=O	HSF1 inhib -92.4
CCOc1ccccc1-c1nc(-c2ccc(C)nc2OC)no1	HSF1 activator 62.1
CSc1ccc(-c2c(C#N)c(N)nc3c2CCCC3)cc1	none
CCC1CCCCN1C(=O)c1cc(-c2ccc(Cl)c(Cl)c2)on1 (centres undefined)	none
O=C(NCC1CCCO1)c1ccc(-c2ccccc2Cl)o1 (centres undefined)	HSF1 activator 58.8 (no result: DNA FID counter, HSP90 refold inh, HCV NS3 hel inh)
COc1ccc(C(=O)NCC(=O)OCC(=O)NCCC2=CCCCC2)cc1	none
COc1ccc(C2=CC(=O)CC(c3ccc(F)cc3)C2)cn1 (centres undefined)	HSF1 activator 61.1 (no result: DNA FID counter, HSP90 refold inh, HCV NS3 hel inh)
CCc1cc(=O)oc2c(CN3CCN(C)CC3)c(O)ccc12	none
NS(=O)(=O)c1ccc(O)c(N2C(=O)c3cccc4c(C(=O)O)ccc(c34)C2=O)c1	none (no result: HSF1 inhib, HSF1 activator)
CCc1nnc(NS(=O)(=O)c2ccc(NC(=S)NC(=O)c3ccc(OC)c(OC)c3)cc2)s1	none
Cc1cccc(-c2nc(=S)c3c(n2Cc2ccco2)CCCC3)c1	core dimer inh 64
O=C(NC(=S)Nc1ccccc1C(F)(F)F)c1ccccc1F	HSF1 activator 76.1
COC(=O)C1CCCN1S(=O)(=O)c1ccc([N+](=O)[O-])cc1 (centres undefined)	none
COCCN1C(=S)NC(c2cccc(C(F)(F)F)c2)C(C(=O)N2CCOCC2)=C1C (centres undefined)	none
CCN(CC(=O)N1CCN(Cc2ccccc2)CC1)S(=O)(=O)c1ccc(C)cc1	none
Cc1[nH]c(=S)sc1Cc1ccc(F)cc1	none
O=C(NCCNc1ccnc2cc(Cl)ccc12)c1ccccc1F	HSF1 inhib -79
COc1ccc(NC2c3ccccc3C(=O)N2c2ccccn2)cc1 (centres undefined)	none
O=C1C2CCCN2C(c2ccccc2F)N1c1ccc(F)cc1 (centres undefined)	none
Cc1cc(C)c2[nH]c(C(=O)N3CCC(n4nccc4NC(=O)C4CC4)CC3)c(C)c2c1	none (no result: core dimer inh)
O=C(Nc1ccccc1[N+](=O)[O-])c1cccc(N2C(=O)CCC2=O)c1	HSF1 activator 54
O=c1c2ccccc2nc(SCc2cn3ccsc3n2)n1-c1ccccc1	HSF1 activator 64.6
CC(=O)N1CCN(Cc2nc3cc(NC(=O)Cn4nc(C)c5ccccc5c4=O)ccc3n2C)CC1	none
Cc1cc(C)nc(SCc2cn3cc(Cl)ccc3n2)n1	HSF1 activator 64
O=C(Nc1ccc(Nc2ccncc2)cc1)c1ccc([N+](=O)[O-])cc1	none
CCCc1ccc2oc(C(=O)NCCN3CCCC(C(N)=O)C3)c(C)c2c1 (centres undefined)	none
CC1(C)CC(=O)C(C(=O)c2ccccc2)C(=O)C1Cl (centres undefined)	none
Cc1ccc2c(CN3CCC(C)CC3)cc(=O)oc2c1C	HSF1 activator 54 (no result: core dimer inh)
Cc1ccc(C(C)(O)CS(=O)(=O)Cc2ccccc2Cl)cc1 (centres undefined)	HSF1 activator 111.9
C=CCC(Nc1ccccc1)c1ccc(OC)c(OC)c1 (centres undefined)	HSF1 inhib -62.8
CC1CCCCN1C(=O)c1cc(-c2ccc(Cl)c(Cl)c2)on1 (centres undefined)	HSF1 activator 57
CCOC(=O)c1cnc2c(C)cccc2c1NCCCN1CCOCC1	DNA FID counter 54.8
O=C(CCCO)c1ccc2c(c1)OCCO2	HSF1 inhib -60.0
COc1cc(/C=N/Nc2ccc(C(=O)O)cc2)cc(OC)c1OC	none
C=CCn1cc(CN2CCC(C(=O)Nc3cccc(-c4cccc(Cl)c4)c3)CC2)c(C)n1	DNA FID counter 41
O=C(OCCN1CCN(c2ncc(C(F)(F)F)cc2Cl)CC1)c1ccc(Cl)cc1	HSF1 inhib -80
O=C(c1ccco1)N1CCN(C(=O)c2cc(-c3ccccn3)nc3ccc(Cl)cc23)CC1	core dimer inh 76.2
